# Published values pooled from the literature.
# Each line is one published result; the experiments were not run side by side.
# ABL1: Tyrosine-protein kinase ABL1 (ABL1, Homo sapiens, UniProt P00519)
# ABL1 phosphorylated: Tyrosine-protein kinase ABL1, phosphorylated (ABL1, Homo sapiens, UniProt P00519)
# ABL1 F317I non-phosphorylated: Tyrosine-protein kinase ABL1, non-phosphorylated (ABL1, Homo sapiens, UniProt P00519, F317I)
# ABL1 E255K phosphorylated: Tyrosine-protein kinase ABL1, phosphorylated (ABL1, Homo sapiens, UniProt P00519, E255K)
Compound,target,effect on,mode,method,concentration,quantity,result
Cc1ccc(NC(=O)c2ccnc(C(F)(F)F)c2)cc1-c1cc(OCCO)nc(N2CCOCC2)c1,"Tyrosine-protein kinase ABL1 (ABL1, Homo sapiens, UniProt P00519, F317L)",binding,,,1 µM,remaining binding,84%
COc1ccc2oc(-c3ccc4nc(N)oc4c3)c/c(=N\c3ccccc3NC(=O)CCN)c2c1,ABL1,binding,,,1 µM,remaining binding,102%
C1=C/COCc2cc(ccc2OCCN2CCCC2)Nc2nccc(n2)-c2cccc(c2)COC/1,ABL1 phosphorylated,binding,,,0.1 µM,remaining binding,27%
CC#CC(=O)N1CCC[C@H]1c1nc(-c2ccc(C(=O)Nc3ccccn3)cc2)c2c(N)nccn12,ABL1 F317I non-phosphorylated,enzyme activity,inhibitor,,1 µM,inhibition,25%
CN1CCN(C(=O)c2ccc(NC(=O)Nc3ccc(N(C)c4ccnc(Nc5ccc(CS(C)(=O)=O)cc5)n4)cc3)cc2)CC1,ABL1 phosphorylated,binding,,competition with immobilised ligand,1 µM,remaining binding,30%
N#Cc1ccc(NC(=O)Nc2ccccc2)cc1,ABL1 E255K phosphorylated,cell-free assay,,competition with immobilised ligand,25 µM,remaining binding,92%
[2H]c1cc(C)c(NC(=O)c2cnc(Nc3cc(N4CCCCC4)nc(C)n3)s2)c(Cl)c1,ABL1,enzyme activity,inhibitor,,100 pM,inhibition,> 50%
C=CC(=O)N1CCC([C@@H]2CCNc3c(C(N)=O)c(-c4ccc(Oc5ccccc5)cc4)nn32)CC1,"Tyrosine-protein kinase ABL1, phosphorylated (ABL1, Homo sapiens, UniProt P00519, M351T)",enzyme activity,inhibitor,,1 µM,inhibition,0%
CCCCC(=O)Nc1ccc(-c2ccc3ncn(CCC)c(=O)c3c2)cn1,"Tyrosine-protein kinase ABL1, phosphorylated (ABL1, Homo sapiens, UniProt P00519, F317L)",binding,,competition with immobilised ligand,0.5 µM,remaining binding,97%
C[C@H]1CC[C@H](n2c3cnccc3c3cnc(Nc4ccc5c(n4)CCN(C(=O)CO)C5)nc32)CC1,ABL1 E255K phosphorylated,binding,,competition with immobilised ligand,1 µM,remaining binding,77%
CO[C@@H]1[C@H](N(C)C(=O)c2ccccc2)C[C@H]2O[C@]1(C)n1c3ccccc3c3c4c(c5c6ccccc6n2c5c31)C(=O)NC4,ABL1 F317I non-phosphorylated,enzyme activity,inhibitor,,1 µM,inhibition,0%
